Legend:
Rattus norvegicus [1] = assay: Change in systolic arterial blood pressure in renal artery ligated hypertensive rats, orally dosed at 10 mg/kg; format: functional; conditions: route oral
Method in brief: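 Conscious male CD Sprague-Dawley rats (250-270 g) with left renal artery ligated several days earlier under ketamine. Single oral gavage, 3-8 rats/group. Systolic pressure by indirect tail-cuff sphygmomanometry before and 3 h post-dose; change reported as SAP decrease at 3 h, mean ± SEM.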

[2] = target: T1, Type-1 angiotensin II receptor B (Rattus norvegicus, UniProt P29089); assay: Displacement of [125I]-Sar1-Ile8-A II from rat adrenal Angiotensin-1 (AT-1) receptor
T1 sequence (P29089 whole entry): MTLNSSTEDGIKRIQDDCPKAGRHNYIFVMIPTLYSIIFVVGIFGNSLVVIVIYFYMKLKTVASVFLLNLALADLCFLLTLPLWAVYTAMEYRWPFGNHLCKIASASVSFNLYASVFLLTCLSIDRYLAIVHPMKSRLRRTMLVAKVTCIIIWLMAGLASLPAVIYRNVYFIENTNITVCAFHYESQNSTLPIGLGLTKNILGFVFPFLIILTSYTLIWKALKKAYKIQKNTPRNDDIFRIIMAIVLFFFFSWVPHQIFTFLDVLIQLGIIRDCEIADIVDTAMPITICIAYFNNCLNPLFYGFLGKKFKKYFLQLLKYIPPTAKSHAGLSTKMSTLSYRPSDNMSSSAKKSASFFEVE

Rattus norvegicus [3] = assay: Change in mean arterial blood pressure in renal artery ligated hypertensive rats, orally dosed at 1 mg/kg; format: functional; conditions: route oral
Method in brief: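 Male CD Sprague-Dawley rats (250-270 g), left renal artery ligated under ketamine (100 mg/kg ip); catheterized for direct recording 2-3 days before test. Single oral gavage, 3-7 rats/group. MAP recorded before and for 16 h after dosing; value is maximal MAP decrease, mean ± SEM; decrease under 15 mmHg counted as no effect.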

| Compound | Change in blood pressure (Rattus norvegicus [1]) | Ki [2] | Change in blood pressure (Rattus norvegicus [3]) |
| --- | --- | --- | --- |
| CCCc1nc(C)n2nc(NC)nc2c1Cc1ccc(-c2ccccc2-c2nn[nH]n2)cc1 | -65.3 mmHg | 5 nM | -23.6 mmHg |
| CCc1nc(C)n2nc(O)nc2c1Cc1ccc(-c2ccccc2-c2nn[nH]n2)cc1 | -72.8 mmHg | 35 nM | -20.1 mmHg |
| CCCc1ncn2ncnc2c1Cc1ccc(-c2ccccc2-c2nn[nH]n2)cc1 | -20 mmHg | 50 nM |  |
| CCCc1nc(C)n2nc(S(=O)(=O)NC)nc2c1Cc1ccc(-c2ccccc2-c2nn[nH]n2)cc1 | -37.2 mmHg | 139 nM | -14.1 mmHg |
| CCCc1nc(C)n2nc(C)nc2c1Cc1ccc(-c2ccccc2-c2nn[nH]n2)cc1 | -71.8 mmHg | 32 nM | -17.9 mmHg |
| CCCCc1nc(C)n2c(S)nnc2c1Cc1ccc(-c2ccccc2-c2nn[nH]n2)cc1 | -86.3 mmHg | 106 nM | -24.3 mmHg |
| CCCc1nc(CC)n2nc(O)nc2c1Cc1ccc(-c2ccccc2-c2nn[nH]n2)cc1 | -75.8 mmHg | 225 nM | -46.5 mmHg |
| CCCCc1nc(C)n2nc(O)nc2c1Cc1ccc(-c2ccccc2-c2nn[nH]n2)cc1 | -91.5 mmHg | 30 nM | -22.1 mmHg |
| CCCc1nc(C)n2nc(SC)nc2c1Cc1ccc(-c2ccccc2-c2nn[nH]n2)cc1 | -32.2 mmHg | 174 nM | -11.8 mmHg |
| CCCc1nc(C)n2nc(SCC(=O)OCC)nc2c1Cc1ccc(-c2ccccc2-c2nn[nH]n2)cc1 | -26.4 mmHg | 99 nM |  |
| CCCc1nc(C)n2nc(CO)nc2c1Cc1ccc(-c2ccccc2-c2nn[nH]n2)cc1 | -62.5 mmHg | 5 nM | -25.4 mmHg |
| CCCCc1nc(Cl)c(CO)n1Cc1ccc(-c2ccccc2-c2nnn[nH]2)cc1 [LOSARTAN] | -104.2 mmHg |  | -32.9 mmHg |
| CCCc1nc(C)n2nc(COC)nc2c1Cc1ccc(-c2ccccc2-c2nn[nH]n2)cc1 | -73.1 mmHg | 15 nM | -13.2 mmHg |
| CCCc1nc(C)n2nc(S(N)(=O)=O)nc2c1Cc1ccc(-c2ccccc2-c2nn[nH]n2)cc1 | -61.3 mmHg | 11 nM | -14.5 mmHg |
| CCCc1nc(C)n2nc(OC)nc2c1Cc1ccc(-c2ccccc2-c2nn[nH]n2)cc1 | -26.2 mmHg | 27 nM |  |
| CCCc1nc(CO)n2nc(C)nc2c1Cc1ccc(-c2ccccc2-c2nn[nH]n2)cc1 | -21.4 mmHg | 27 nM |  |
| CCCc1nc(C)n2nc(C(=O)OCC)nc2c1Cc1ccc(-c2ccccc2-c2nn[nH]n2)cc1 | -76.7 mmHg | 23 nM | -14.9 mmHg |
| CCCc1nc(CCC)n2nc(O)nc2c1Cc1ccc(-c2ccccc2-c2nn[nH]n2)cc1 | -72.6 mmHg | 659 nM | -22.2 mmHg |
| CCCc1ncn2nc(O)nc2c1Cc1ccc(-c2ccccc2-c2nn[nH]n2)cc1 | -38.3 mmHg | 46 nM | -17.9 mmHg |
| CCCc1nc(C)n2cnnc2c1Cc1ccc(-c2ccccc2-c2nn[nH]n2)cc1 | -77.2 mmHg | 10 nM | -24.2 mmHg |
| Cc1nc(C2CC2)c(Cc2ccc(-c3ccccc3-c3nn[nH]n3)cc2)c2nc(O)nn12 | -51.1 mmHg | 82 nM | -12.3 mmHg |

| Compound | Change in blood pressure (Rattus norvegicus [1]) | Ki [2] | Change in blood pressure (Rattus norvegicus [3]) |
| --- | --- | --- | --- |
| CCCc1nc(C)n2nc(C(F)(F)F)nc2c1Cc1ccc(-c2ccccc2-c2nn[nH]n2)cc1 | -11.8 mmHg | 147 nM |  |
| CCCc1nc(C)n2nc(NCC(=O)OCC)nc2c1Cc1ccc(-c2ccccc2-c2nn[nH]n2)cc1 | -73.6 mmHg | 32 nM | -5.7 mmHg |
| CCCc1nc(C)n2nc(S)nc2c1Cc1ccc(-c2ccccc2-c2nn[nH]n2)cc1 | -57.8 mmHg | 10 nM | -19.7 mmHg |
| CCCc1nc(C)n2nc(CC)nc2c1Cc1ccc(-c2ccccc2-c2nn[nH]n2)cc1 | -69 mmHg | 8 nM | -8.9 mmHg |
| CCCc1nc(CO)n2nc(O)nc2c1Cc1ccc(-c2ccccc2-c2nn[nH]n2)cc1 | -40.6 mmHg | 10 nM | -21.5 mmHg |
| CCCc1nc(C)n2c(=O)n(CCO)nc2c1Cc1ccc(-c2ccccc2-c2nn[nH]n2)cc1 | -67.9 mmHg | 6 nM | -25.6 mmHg |
| CCCc1nc(C)n2ncnc2c1Cc1ccc(-c2ccccc2-c2nn[nH]n2)cc1 | -89.7 mmHg | 12 nM | -20.1 mmHg |
| CCCc1nc(C)n2c(O)nnc2c1Cc1ccc(NC(=O)c2ccccc2S(=O)(=O)O)cc1 | -18.3 mmHg | 41 nM |  |
| CCCc1nc(C)n2nc(CC(=O)OCC)nc2c1Cc1ccc(-c2ccccc2-c2nn[nH]n2)cc1 | -84 mmHg | 9 nM | -18.1 mmHg |
| CCCc1nc(COC)n2nc(O)nc2c1Cc1ccc(-c2ccccc2-c2nn[nH]n2)cc1 | -88.7 mmHg | 92 nM | -18.5 mmHg |
| CCCCc1nc(C)n2nc(O)nc2c1Cc1ccc(-c2ccccc2C(=O)O)cc1 | -23.5 mmHg | 622 nM |  |
| CCCc1nc(C)n2c(=O)n(C)nc2c1Cc1ccc(-c2ccccc2-c2nn[nH]n2)cc1 | -48.8 mmHg | 53 nM | -25.1 mmHg |
| CCCc1nc(C)n2nc(S(=O)(=O)N(C)C)nc2c1Cc1ccc(-c2ccccc2-c2nn[nH]n2)cc1 | -7.2 mmHg | 185 nM |  |
| CCCc1nc(SC)n2c(O)nnc2c1Cc1ccc(-c2ccccc2-c2nn[nH]n2)cc1 | -15.6 mmHg |  |  |
| CCCc1nc(COC)n2nc(C)nc2c1Cc1ccc(-c2ccccc2-c2nn[nH]n2)cc1 | -44.4 mmHg | 111 nM | -21.8 mmHg |
| CCCc1nc(C)n2nc(C(=O)O)nc2c1Cc1ccc(-c2ccccc2-c2nn[nH]n2)cc1 | -36.4 mmHg | 35 nM | -13.4 mmHg |
| CCCc1nc(C)n2c(S)nnc2c1Cc1ccc(-c2ccccc2-c2nn[nH]n2)cc1 | -90.2 mmHg | 127 nM | -22.4 mmHg |
| CCCc1nc(C)n2c(O)nnc2c1Cc1ccc(-c2ccccc2-c2nn[nH]n2)cc1 | -87.5 mmHg | 10 nM | -44.6 mmHg |
| CCCc1nc(C)n2c(=O)n(CC(=O)OCC)nc2c1Cc1ccc(-c2ccccc2-c2nn[nH]n2)cc1 | -71.7 mmHg | 12 nM | -21.6 mmHg |
| CCCc1nc(C)n2nc(N)nc2c1Cc1ccc(-c2ccccc2-c2nn[nH]n2)cc1 | -77.2 mmHg | 1 nM | -33.4 mmHg |
| CCCc1nc(C)n2nc(-c3ccccc3)nc2c1Cc1ccc(-c2ccccc2-c2nn[nH]n2)cc1 | -48.2 mmHg | 175 nM | -13.3 mmHg |

From ChEMBL document CHEMBL1127592, “Synthesis and SAR studies of novel triazolopyrimidine derivatives as potent, orally active angiotensin II receptor antagonists” (J Med Chem, 1994)
